In brackets after ≈: the same amount, converted by molar mass.
How the values were obtained:
Enterobacter cloacae [1] = assay: Truncation of the zone of inhibition was graded for Enterobacter cloacae EB17 on a 30 ug disk of test compound; type: functional
Method in brief: (§1)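 Cefoxitin disk approximation: Mueller-Hinton agar swab-inoculated with ~1×10^8 cells/mL of inducible Enterobacter strains; 30 µg test-compound disks plus 30 µg cefoxitin disks placed ~15 mm from their edge. Overnight at 35 °C in ambient air; truncation of inhibition zone on cefoxitin-proximal side graded as a measure of induced β-lactamase effect.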

Enterobacter cloacae [2] = assay: Truncation of the zone of inhibition was graded for Enterobacter cloacae EB5 on a 30 ug disk of test compound; type: functional; method in brief: as §1
Enterobacter cloacae [3] = assay: Truncation of the zone of inhibition was graded for Enterobacter cloacae EB57 on a 30 ug disk of test compound; type: functional; method in brief: as §1
Escherichia coli [4] = assay: Minimal inhibitory activity against the Escherichia coli (EC14); type: functional
Method in brief: (§2)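 Agar dilution: compounds diluted in 0.1 M phosphate buffer pH 7.0, incorporated into Mueller-Hinton agar with 1% Bacto-Supplement C at 50 °C. Overnight cultures diluted to ~1×10^4 cells/µL, 1 µL spotted onto plates; incubated overnight at 35 °C in ambient air. MIC = lowest concentration preventing visible growth.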

Escherichia coli [5] = assay: Minimal inhibitory activity against the E. coli(TEM beta lactamase containing); type: functional; method in brief: as §2
Enterobacter cloacae [6] = assay: Minimal inhibitory activity against the Enterobacter cloacae (265A beta lactamase containing); type: functional; method in brief: as §2
Enterobacter cloacae [7] = assay: Minimal inhibitory activity against the Enterobacter cloacae (EB5); type: functional; method in brief: as §2
Haemophilus influenzae = assay: Minimal inhibitory activity against the Haemophilus influenzae (C.L); type: functional; method in brief: as §2
Klebsiella [8] = assay: Minimal inhibitory activity against the Klebsiella(KAE beta lactamase containing); type: functional; method in brief: as §2
Klebsiella [9] = assay: Minimal inhibitory activity against the Klebsiella (X26); type: functional; method in brief: as §2
Morganella morganii = assay: Minimal inhibitory activity against the Proteus morganii (PR15); type: functional; method in brief: as §2
Pseudomonas aeruginosa = assay: Minimal inhibitory activity against the Pseudomonas aeruginosa (X528); type: functional; method in brief: as §2
Providencia rettgeri = assay: Minimal inhibitory activity against the Proteus rettgeri (C24); type: functional; method in brief: as §2
Salmonella = assay: Minimal inhibitory activity against the Salmonella (X514); type: functional; method in brief: as §2
[10] = test system: Staphylococcus epidermidis; assay: Minimal inhibitory activity against the Staphylococcus epidermidis (222); type: functional; method in brief: as §2
Staphylococcus aureus = assay: Minimal inhibitory activity against the Staphylococcus aureus (X1.1); type: functional; method in brief: as §2
Streptococcus pneumoniae = assay: Minimal inhibitory activity against the Streptococcus pneumoniae (PARK); type: functional; method in brief: as §2
Streptococcus pyogenes = assay: Minimal inhibitory activity against the Streptococcus pyogenes (C203); type: functional; method in brief: as §2
[11] = Half-life was evaluated for pharmacokinetic data in rats.; type: ADME, organism-based; conditions: rat, in vivo
Method in brief: (§3)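 Male Sprague-Dawley rats given 20 mg/kg IV in saline via indwelling jugular vein cannula; serial blood sampling through cannula, plasma and urine collected over 4 h. Drug levels by agar well diffusion bioassay with E. coli ATCC 4157 (detection limit ≤0.80 μg/mL). Half-life = 0.693/β from terminal plasma slope; urinary recovery as percent of administered dose.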

Rattus norvegicus = species on record: Rattus norvegicus; assay: Urinary recovery was evaluated for pharmacokinetic data in rats; type: organism-based; conditions: Urine; method in brief: as §3
[12] = Half-life was evaluated for pharmacokinetic data in rats; type: ADME, organism-based; conditions: rat, in vivo
Method in brief: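 Male Sprague-Dawley rats, single 20 mg/kg intravenous dose in saline via indwelling jugular vein cannula; serial blood sampling from the same cannula over 4 h. Plasma levels measured by agar well diffusion bioassay with E. coli ATCC 4157 (detection limit ≤0.80 µg/mL). Half-life calculated as 0.693/β, β being the terminal slope of the plasma concentration–time curve.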

Row | SMILES | Zone diameter (Enterobacter cloacae [1]) [mm] | Zone diameter (Enterobacter cloacae [2]) [mm] | Zone diameter (Enterobacter cloacae [3]) [mm] | MIC (Escherichia coli [4]) [mg/L] | MIC (Escherichia coli [5]) [mg/L] | MIC (Enterobacter cloacae [6]) [mg/L] | MIC (Enterobacter cloacae [7]) [mg/L] | MIC (Haemophilus influenzae) [mg/L] | MIC (Klebsiella [8]) [mg/L] | MIC (Klebsiella [9]) [mg/L] | MIC (Morganella morganii) [mg/L] | MIC (Pseudomonas aeruginosa) [mg/L] | MIC (Providencia rettgeri) [mg/L] | MIC (Salmonella) [mg/L] | MIC [10] [mg/L] | MIC (Staphylococcus aureus) [mg/L] | MIC (Streptococcus pneumoniae) [mg/L] | MIC (Streptococcus pyogenes) [mg/L] | Recovery (Rattus norvegicus) [%] | also measured
1 | CO/N=C(\C(=O)N[C@@H]1C(=O)N2C(C(=O)[O-])=C(C[n+]3ccccc3)CS[C@H]12)c1csc(N)n1 | 30 | 30 | 30 | – | – | – | – | – | – | – | – | – | – | – | – | – | – | – | – | –
2 | CO/N=C(\C(=O)N[C@@H]1C(=O)N2C(C(=O)[O-])=C([n+]3cc(C)ccc3C)CC[C@H]12)c1csc(N)n1 | – | – | – | 0.125 (≈ 0.266 µM) | 0.125 (≈ 0.266 µM) | 1 (≈ 2.13 µM) | 0.25 (≈ 0.531 µM) | 0.5 (≈ 1.06 µM) | 2 (≈ 4.25 µM) | 0.125 (≈ 0.266 µM) | 0.25 (≈ 0.531 µM) | 128 (≈ 272 µM) | 0.25 (≈ 0.531 µM) | 0.125 (≈ 0.266 µM) | 8 (≈ 17 µM) | 4 (≈ 8.5 µM) | 0.06 (≈ 0.128 µM) | 0.03 (≈ 0.0638 µM) | – | –
3 | CO/N=C(\C(=O)N[C@@H]1C(=O)N2C(C(=O)[O-])=C([n+]3cccc4c3CCC4)CC[C@H]12)c1csc(N)n1 | – | – | – | 0.06 (≈ 0.124 µM) | 0.5 (≈ 1.04 µM) | 1 (≈ 2.07 µM) | 0.125 (≈ 0.259 µM) | 0.5 (≈ 1.04 µM) | 8 (≈ 16.6 µM) | 0.03 (≈ 0.0622 µM) | 0.25 (≈ 0.518 µM) | 128 (≈ 265 µM) | 0.5 (≈ 1.04 µM) | 0.03 (≈ 0.0622 µM) | 4 (≈ 8.29 µM) | 2 (≈ 4.14 µM) | 0.03 (≈ 0.0622 µM) | 0.03 (≈ 0.0622 µM) | 82.3 | half-life [11]: 20.1 min
4 | CO/N=C(\C(=O)N[C@@H]1C(=O)N2C(C(=O)[O-])=C([n+]3cccc4c3CCCC4)CC[C@H]12)c1csc(N)n1 | – | – | – | 0.125 (≈ 0.252 µM) | 1 (≈ 2.01 µM) | 2 (≈ 4.03 µM) | 0.25 (≈ 0.503 µM) | 0.5 (≈ 1.01 µM) | 16 (≈ 32.2 µM) | 0.125 (≈ 0.252 µM) | 1 (≈ 2.01 µM) | 128 (≈ 258 µM) | 4 (≈ 8.06 µM) | 0.125 (≈ 0.252 µM) | 8 (≈ 16.1 µM) | 2 (≈ 4.03 µM) | 0.06 (≈ 0.121 µM) | 0.06 (≈ 0.121 µM) | – | –
5 | CO/N=C(\C(=O)N[C@@H]1C(=O)N2C(C(=O)[O-])=C(C[n+]3ccccc3)CC[C@H]12)c1csc(N)n1 | 35 | 26 | 26 | – | – | – | – | – | – | – | – | – | – | – | – | – | – | – | 87.9 | half-life [12]: 22.9 min
6 | CO/N=C(\C(=O)N[C@@H]1C(=O)N2C(C(=O)[O-])=C([n+]3ccc4c(c3)ncn4C)CC[C@H]12)c1csc(N)n1 | – | – | – | 0.06 (≈ 0.121 µM) | 0.5 (≈ 1.01 µM) | 1 (≈ 2.01 µM) | 0.125 (≈ 0.252 µM) | 0.5 (≈ 1.01 µM) | 4 (≈ 8.06 µM) | 0.06 (≈ 0.121 µM) | 0.5 (≈ 1.01 µM) | 128 (≈ 258 µM) | 0.25 (≈ 0.504 µM) | 0.06 (≈ 0.121 µM) | 8 (≈ 16.1 µM) | 4 (≈ 8.06 µM) | 0.06 (≈ 0.121 µM) | 0.06 (≈ 0.121 µM) | – | –
7 | CC(C)(O/N=C(\C(=O)N[C@@H]1C(=O)N2C(C(=O)[O-])=C(C[n+]3ccccc3)CS[C@H]12)c1csc(N)n1)C(=O)O [CEFTAZIDIME] | – | – | – | 0.06 (≈ 0.11 µM) | 0.125 (≈ 0.229 µM) | 32 (≈ 58.5 µM) | – | 0.06 (≈ 0.11 µM) | 0.5 (≈ 0.915 µM) | 0.06 (≈ 0.11 µM) | 0.5 (≈ 0.915 µM) | 2 (≈ 3.66 µM) | – | 0.125 (≈ 0.229 µM) | 16 (≈ 29.3 µM) | 8 (≈ 14.6 µM) | 0.06 (≈ 0.11 µM) | 0.06 (≈ 0.11 µM) | 100 | half-life [12]: 22.9 min
8 | CO/N=C(\C(=O)N[C@@H]1C(=O)N2C(C(=O)[O-])=C([n+]3ccccc3)CC[C@H]12)c1csc(N)n1 | 30 | 30 | 31 | 0.06 (≈ 0.136 µM) | 0.06 (≈ 0.136 µM) | 2 (≈ 4.52 µM) | 0.125 (≈ 0.283 µM) | 0.5 (≈ 1.13 µM) | 8 (≈ 18.1 µM) | 0.03 (≈ 0.0678 µM) | 0.25 (≈ 0.565 µM) | 128 (≈ 289 µM) | 0.5 (≈ 1.13 µM) | 0.03 (≈ 0.0678 µM) | 8 (≈ 18.1 µM) | 4 (≈ 9.04 µM) | 0.03 (≈ 0.0678 µM) | 0.03 (≈ 0.0678 µM) | 82.6 | half-life [11]: 21.2 min
9 | CO/N=C(\C(=O)N[C@@H]1C(=O)N2C(C(=O)[O-])=C([n+]3ccc(C)c(C)c3)CC[C@H]12)c1csc(N)n1 | 30 | 30 | 31 | 0.06 (≈ 0.128 µM) | 0.06 (≈ 0.128 µM) | 0.25 (≈ 0.531 µM) | 0.125 (≈ 0.266 µM) | 0.25 (≈ 0.531 µM) | 4 (≈ 8.5 µM) | 0.06 (≈ 0.128 µM) | 0.125 (≈ 0.266 µM) | 128 (≈ 272 µM) | 0.06 (≈ 0.128 µM) | 0.03 (≈ 0.0638 µM) | 4 (≈ 8.5 µM) | 2 (≈ 4.25 µM) | 0.015 (≈ 0.0319 µM) | 0.03 (≈ 0.0638 µM) | – | –
10 | Cc1cc[n+](C2=C(C(=O)[O-])N3C(=O)[C@@H](NC(=O)/C(=N\OCc4ccccc4)c4csc(N)n4)[C@H]3CC2)cc1C | – | – | – | 2 (≈ 3.66 µM) | 1 (≈ 1.83 µM) | 8 (≈ 14.6 µM) | 4 (≈ 7.32 µM) | 0.125 (≈ 0.229 µM) | 128 (≈ 234 µM) | 0.06 (≈ 0.11 µM) | 2 (≈ 3.66 µM) | 128 (≈ 234 µM) | 8 (≈ 14.6 µM) | 1 (≈ 1.83 µM) | 2 (≈ 3.66 µM) | 1 (≈ 1.83 µM) | 0.015 (≈ 0.0274 µM) | 0.03 (≈ 0.0549 µM) | – | –
